# “And” between values parts separate entries of the source, which are not always exact repeats. Equal entries are not always repeated.
# Tested on: Fibroblast
# Assay: Multiplex assay against human fibroblast
# Format: toxicity, cell-based
# Conditions: number of replicates 2
# In short: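 Compound was added to live cells that had been stained at seeding with Hoechst33342, BioTracker Green Microtubule Cytoskeleton Dye, MitoTracker Red and Annexin V Alexa Fluor 680, and imaging followed on a CQ1 microscope at 37°C and 5% CO2. CellPathfinder machine-learning gating divided cells into Hoechst high-intensity objects or normal cells, normal cells into healthy, pyknosed or fragmented nuclei, and pyknosed cells into mitotic or apoptotic. Tubulin, mitochondrial-mass and membrane-permeability phenotypes are per cents of healthy-nucleus cells.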
# [1] = 12 h, 1 µM, compound concentration 1 uM
# [2] = 12 h, 10 µM, compound concentration 10 uM
# [3] = 24 h, 1 µM, compound concentration 1 uM
# [4] = 24 h, 10 µM, compound concentration 10 uM
# [5] = 48 h, 1 µM, compound concentration 1 uM
# [6] = 48 h, 10 µM, compound concentration 10 uM
smiles,measurement,setting,value
Cc1ccc(C(=O)Nc2cc(N3CCN(C)CC3)cc(C(F)(F)F)c2)cc1-n1cc(-c2cnn(C)c2C)nn1.Cl,Population Apoptotic (%),[1],40% and 42%
same,Population Fragmented Nuclei (%),[1],6% and 16%
same,Population Healthy Nuclei (%),[1],48% and 59%
same,Population Hoechst High Intensity Objects (%),[1],0%
same,Population Membrane Permeable-Phenotype (%),[1],20% and 12%
same,Population Mitochondria Different-Phenotype (%),[1],2%
same,Population Mitotic Cells (%),[1],59% and 57%
same,Population Normal (%),[1],100%
same,Population Pyknosed Nuclei (%),[1],44% and 24%
same,Population Tubulin-Different-Phenotype (%),[1],35% and 32%
same,Total Cell Count,[1],165 and 172
same,Population Apoptotic (%),[2],61% and 35%
same,Population Fragmented Nuclei (%),[2],17% and 18%
same,Population Healthy Nuclei (%),[2],51% and 62%
same,Population Hoechst High Intensity Objects (%),[2],0% and 1%
same,Population Membrane Permeable-Phenotype (%),[2],12% and 11%
same,Population Mitochondria Different-Phenotype (%),[2],4% and 7%
same,Population Mitotic Cells (%),[2],38% and 64%
same,Population Normal (%),[2],99% and 98%
same,Population Pyknosed Nuclei (%),[2],30% and 19%
same,Population Tubulin-Different-Phenotype (%),[2],85% and 70%
same,Total Cell Count,[2],198 and 294
same,Population Apoptotic (%),[3],65% and 41%
same,Population Fragmented Nuclei (%),[3],10% and 17%
same,Population Healthy Nuclei (%),[3],46% and 59%
same,Population Hoechst High Intensity Objects (%),[3],0%
same,Population Membrane Permeable-Phenotype (%),[3],7% and 4%
same,Population Mitochondria Different-Phenotype (%),[3],7%
same,Population Mitotic Cells (%),[3],34% and 58%
same,Population Normal (%),[3],99% and 100%
same,Population Pyknosed Nuclei (%),[3],42% and 23%
same,Population Tubulin-Different-Phenotype (%),[3],36% and 35%
same,Total Cell Count,[3],150 and 176
same,Population Apoptotic (%),[4],68% and 63%
same,Population Fragmented Nuclei (%),[4],16% and 17%
same,Population Healthy Nuclei (%),[4],57% and 59%
same,Population Hoechst High Intensity Objects (%),[4],0% and 1%
same,Population Membrane Permeable-Phenotype (%),[4],7% and 5%
same,Population Mitochondria Different-Phenotype (%),[4],12% and 15%
same,Population Mitotic Cells (%),[4],31% and 36%
same,Population Normal (%),[4],99% and 98%
same,Population Pyknosed Nuclei (%),[4],25% and 23%
same,Population Tubulin-Different-Phenotype (%),[4],76% and 58%
same,Total Cell Count,[4],261 and 279
same,Population Apoptotic (%),[5],76% and 68%
same,Population Fragmented Nuclei (%),[5],15% and 18%
same,Population Healthy Nuclei (%),[5],49% and 66%
same,Population Hoechst High Intensity Objects (%),[5],0% and 1%
same,Population Membrane Permeable-Phenotype (%),[5],2%
same,Population Mitochondria Different-Phenotype (%),[5],5%
same,Population Mitotic Cells (%),[5],23% and 32%
same,Population Normal (%),[5],100% and 98%
same,Population Pyknosed Nuclei (%),[5],34% and 15%
same,Population Tubulin-Different-Phenotype (%),[5],32% and 19%
same,Total Cell Count,[5],161 and 167
same,Population Apoptotic (%),[6],84% and 82%
same,Population Fragmented Nuclei (%),[6],19%
same,Population Healthy Nuclei (%),[6],59% and 63%
same,Population Hoechst High Intensity Objects (%),[6],3% and 4%
same,Population Membrane Permeable-Phenotype (%),[6],5% and 6%
same,Population Mitochondria Different-Phenotype (%),[6],10%
same,Population Mitotic Cells (%),[6],15% and 17%
same,Population Normal (%),[6],96% and 95%
same,Population Pyknosed Nuclei (%),[6],21% and 17%
same,Population Tubulin-Different-Phenotype (%),[6],68% and 54%
same,Total Cell Count,[6],226 and 303
